In article PMC11770135 (Journal of Pesticide Science, 2024):

Columns and labels:
[1] = system: respiratory complexes I, III, and IV (NADH oxidase activity); assay: NADH oxidase activity; type: biochemical, housefly (Musca domestica); settings: housefly mitochondria; compound added during NADH oxidation at final 40 nM
In short: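 Housefly crude mitochondria were prepared by homogenizing in 250 mM sucrose, 5.0 mM EDTA, 10 mM Tris-HCl (pH 7.5), then differential centrifugation, and permeabilized by freeze-thawing. Protein was 30 µg/mL in 150 mM KCl, 2.5 mM MgCl₂, 30 mM KPi (pH 7.4) at 30°C. The reaction was started with 150 µM NADH, and NADH oxidation was followed at 340 nm.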

Qi site of complex III = molecular target: T1, Qi site of complex III (Lucilia sericata, UniProt A7DT80); assay: MS-based competition binding, Qi site; parameters: species or system green bottle fly (Lucilia sericata); settings: reporter ligand FloMet 15 nM; two independent experiments
T1 sequence (A7DT80 1-378): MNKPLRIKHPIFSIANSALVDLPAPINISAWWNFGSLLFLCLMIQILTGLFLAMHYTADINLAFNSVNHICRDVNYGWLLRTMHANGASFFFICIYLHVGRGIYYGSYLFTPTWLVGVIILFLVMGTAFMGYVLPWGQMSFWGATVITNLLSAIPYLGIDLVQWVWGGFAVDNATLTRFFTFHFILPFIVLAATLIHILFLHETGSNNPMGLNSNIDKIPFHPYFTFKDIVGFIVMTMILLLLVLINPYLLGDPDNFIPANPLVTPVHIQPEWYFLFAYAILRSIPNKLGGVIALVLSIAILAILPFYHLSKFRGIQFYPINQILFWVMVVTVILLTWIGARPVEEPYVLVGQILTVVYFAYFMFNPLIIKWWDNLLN
In short: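 20–40 µg particles were incubated with reporter and competitor for 1 hr at room temperature in 50 mM Tris-HCl, 120 mM NaCl, 0.1 mM EDTA (pH 7.4) with bacitracin and undecyl maltoside. Bound ligand was filtered, acetonitrile-extracted and quantified by LC-ESI-MS/MS. Ki came from a one-site LogKi fit.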

[2] = system: cytochrome b hemes of complex III; assay: Reduction of cytochrome b hemes in housefly mitochondria; type: biochemical, housefly (Musca domestica); settings: myxothiazol 8 µM with FloMet 5 µM or antimycin A 2 µM
In short: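 Housefly mitochondria at 0.8 mg/mL were held in 150 mM KCl, 2.5 mM MgCl₂, 1 µM rotenone, 0.2 µM SF6847, 2.0 mM KCN and 30 mM KPi (pH 7.4) at 30°C, and equilibrated with inhibitor(s) for 4 min. Reduction was started with succinate and recorded in dual-wavelength mode. Full reduction was set with excess sodium dithionite.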

SMILES | inhibition of NADH oxidase activity [1] | displacement of FloMet bound to the Qi site (Qi site of complex III) | effect on reduction of cytochrome b hemes, in combination with myxothiazol [2]
CCc1nc2cc(C)c(Oc3ccc(OC(F)(F)F)cc3)cc2c(OC(=O)OC)c1C [FLO, 2-ethyl-3,7-dimethyl-6-[4-(trifluoromethoxy)phenoxy]quinolin-4-yl methyl carbonate] | almost no inhibition | – | –
CCCCCC[C@H]1C(=O)O[C@H](C)[C@H](NC(=O)c2cccc(NC=O)c2O)C(=O)O[C@@H](C)[C@@H]1OC(=O)CC(C)C [antimycin A] | – | displaced FloMet at low nano molar range | suppression of the reduction of b hemes
